Key:
CYP2C9 = CYP2C9 (Homo sapiens, UniProt P11712); assay: Inhibition of CYP2C9 in human liver microsomes at 10 uM measured after 20 mins in presence of NADPH by LC/MS/MS analysis relative to control; type: ADME
In short: (§1)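 CYP isoforms 1A2, 2D6, 3A4, 2C9 and 2C19 were tested at 1 and 10 µM. Results are % inhibition compared with a no-inhibitor control, run in triplicate.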

CYP2D6 = CYP2D6 (Homo sapiens, UniProt P10635); assay: Inhibition of CYP2D6 in human liver microsomes at 10 uM measured after 20 mins in presence of NADPH by LC/MS/MS analysis relative to control; type: ADME; details: liver microsomes; in short: as §1
CYP2D6, sequence (P10635 whole entry): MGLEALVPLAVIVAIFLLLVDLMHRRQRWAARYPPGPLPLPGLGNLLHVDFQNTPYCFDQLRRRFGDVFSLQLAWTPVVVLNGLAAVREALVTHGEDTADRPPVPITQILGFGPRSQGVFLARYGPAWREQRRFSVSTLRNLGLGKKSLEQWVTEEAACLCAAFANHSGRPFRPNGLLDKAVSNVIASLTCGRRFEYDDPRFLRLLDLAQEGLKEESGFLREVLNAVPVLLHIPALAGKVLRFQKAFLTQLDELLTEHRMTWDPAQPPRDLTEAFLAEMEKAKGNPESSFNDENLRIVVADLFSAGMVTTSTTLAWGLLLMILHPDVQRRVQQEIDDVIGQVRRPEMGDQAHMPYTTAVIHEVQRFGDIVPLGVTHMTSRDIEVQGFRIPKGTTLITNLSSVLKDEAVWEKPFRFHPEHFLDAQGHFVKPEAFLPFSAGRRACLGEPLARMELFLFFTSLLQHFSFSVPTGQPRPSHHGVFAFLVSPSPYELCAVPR

Cytochrome P450 1A2 = target: T1, Cytochrome P450 1A2 (Homo sapiens, UniProt P05177); assay: Inhibition of CYP1A2 in human liver microsomes at 1 uM measured after 20 mins in presence of NADPH by LC/MS/MS analysis; type: ADME; in short: as §1
T1 sequence (P05177 whole entry): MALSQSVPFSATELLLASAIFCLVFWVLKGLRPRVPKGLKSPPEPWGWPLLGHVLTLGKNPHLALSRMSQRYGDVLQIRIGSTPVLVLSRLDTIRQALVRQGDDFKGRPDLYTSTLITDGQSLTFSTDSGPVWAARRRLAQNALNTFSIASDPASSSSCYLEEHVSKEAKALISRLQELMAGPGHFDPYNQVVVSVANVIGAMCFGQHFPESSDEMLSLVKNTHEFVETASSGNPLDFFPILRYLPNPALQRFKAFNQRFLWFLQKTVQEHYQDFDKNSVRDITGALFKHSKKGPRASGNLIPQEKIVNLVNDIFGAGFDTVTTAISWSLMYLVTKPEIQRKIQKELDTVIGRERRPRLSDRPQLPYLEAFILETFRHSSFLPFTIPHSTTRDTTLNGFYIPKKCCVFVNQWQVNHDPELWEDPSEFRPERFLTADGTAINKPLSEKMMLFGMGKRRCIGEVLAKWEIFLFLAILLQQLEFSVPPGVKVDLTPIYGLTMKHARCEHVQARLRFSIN

Cytochrome P450 2C9 = Cytochrome P450 2C9 (Homo sapiens, UniProt P11712); assay: Inhibition of CYP2C9 in human liver microsomes at 1 uM measured after 20 mins in presence of NADPH by LC/MS/MS analysis; type: ADME; in short: as §1
Cytochrome P450 2C9, sequence (P11712 whole entry): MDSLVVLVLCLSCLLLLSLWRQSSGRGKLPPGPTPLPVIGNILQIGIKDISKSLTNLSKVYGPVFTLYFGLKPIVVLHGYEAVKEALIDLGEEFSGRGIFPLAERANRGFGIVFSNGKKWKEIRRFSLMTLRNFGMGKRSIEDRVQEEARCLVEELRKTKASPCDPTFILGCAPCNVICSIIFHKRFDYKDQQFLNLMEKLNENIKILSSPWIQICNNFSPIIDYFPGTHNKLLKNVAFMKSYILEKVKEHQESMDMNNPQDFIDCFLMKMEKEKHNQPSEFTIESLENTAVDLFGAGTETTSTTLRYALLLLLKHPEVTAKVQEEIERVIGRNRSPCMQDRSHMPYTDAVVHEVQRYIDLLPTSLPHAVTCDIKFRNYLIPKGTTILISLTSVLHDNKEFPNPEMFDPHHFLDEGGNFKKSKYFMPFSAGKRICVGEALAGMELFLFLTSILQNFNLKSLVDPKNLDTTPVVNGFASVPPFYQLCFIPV

Cytochrome P450 2C19 = Cytochrome P450 2C19 (Homo sapiens, UniProt P33261); assay: Inhibition of CYP2C19 in human liver microsomes at 1 uM measured after 40 mins in presence of NADPH by LC/MS/MS analysis; type: ADME; in short: as §1
Cytochrome P450 2C19, sequence (P33261 whole entry): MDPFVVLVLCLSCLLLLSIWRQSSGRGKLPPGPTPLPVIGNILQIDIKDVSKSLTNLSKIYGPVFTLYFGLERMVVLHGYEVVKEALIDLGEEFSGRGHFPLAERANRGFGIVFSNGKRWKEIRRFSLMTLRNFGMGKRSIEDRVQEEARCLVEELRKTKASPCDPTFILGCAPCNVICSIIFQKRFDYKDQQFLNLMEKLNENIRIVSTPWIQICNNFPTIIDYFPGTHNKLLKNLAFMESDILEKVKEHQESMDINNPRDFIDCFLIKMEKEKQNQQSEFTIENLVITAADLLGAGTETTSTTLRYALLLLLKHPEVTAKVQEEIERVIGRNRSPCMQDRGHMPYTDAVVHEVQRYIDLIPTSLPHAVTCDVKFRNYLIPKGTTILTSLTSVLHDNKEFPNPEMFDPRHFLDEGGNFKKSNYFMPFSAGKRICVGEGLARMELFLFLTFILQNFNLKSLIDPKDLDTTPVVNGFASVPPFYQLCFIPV

Prostaglandin E synthase [1] = target: T2, Prostaglandin E synthase (Homo sapiens, UniProt O14684); assay: Inhibition of recombinant human mPGES-1 expressed in CHO cells assessed as reduction in PGE2 formation using PGH2 a substrate preincubated for 10 mins followed by substrate addition measured after 1 min; type: cell-based
T2 sequence (O14684 whole entry): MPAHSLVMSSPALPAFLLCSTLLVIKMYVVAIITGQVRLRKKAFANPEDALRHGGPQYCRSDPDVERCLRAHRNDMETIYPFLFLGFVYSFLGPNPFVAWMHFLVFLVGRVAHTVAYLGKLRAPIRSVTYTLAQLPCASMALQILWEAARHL
In short: (§2)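 mPGES-1 enzyme inhibition. % inhibition values are means of two experiments in duplicate. IC50 values were derived from graphs of at least two experiments in duplicate.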

Prostaglandin E synthase [2] = target: T2, Prostaglandin E synthase; assay: Inhibition of mPGES-1 in human A549 cells assessed as decrease in IL1beta induced PGE2 release preincubated for 30 mins followed by IL-1beta addition after 16 to 20 hrs by HTRF method; type: cell-based
CYP3A4 = CYP3A4 (Homo sapiens, UniProt P08684); assay: Inhibition of CYP3A4 in human liver microsomes at 10 uM measured after 20 mins in presence of NADPH by LC/MS/MS analysis relative to control; type: ADME; in short: as §1
CYP3A4, sequence (P08684 whole entry): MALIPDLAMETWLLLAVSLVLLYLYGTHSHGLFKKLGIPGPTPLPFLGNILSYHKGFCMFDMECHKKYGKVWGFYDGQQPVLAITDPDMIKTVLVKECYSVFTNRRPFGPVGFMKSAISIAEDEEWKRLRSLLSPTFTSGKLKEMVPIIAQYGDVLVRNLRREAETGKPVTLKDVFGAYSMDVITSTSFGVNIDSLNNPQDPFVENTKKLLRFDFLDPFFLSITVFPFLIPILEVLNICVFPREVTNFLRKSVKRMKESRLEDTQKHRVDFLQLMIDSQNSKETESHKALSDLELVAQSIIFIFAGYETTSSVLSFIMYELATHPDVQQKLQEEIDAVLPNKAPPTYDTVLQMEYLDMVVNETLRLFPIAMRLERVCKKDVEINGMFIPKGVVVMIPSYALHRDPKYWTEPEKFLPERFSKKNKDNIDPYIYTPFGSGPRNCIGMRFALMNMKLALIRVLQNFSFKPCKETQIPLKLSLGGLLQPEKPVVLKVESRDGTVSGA

[3] = Metabolic stability in Guinea pig liver microsomes assessed as parent compound remaining at 1 uM after 60 mins in presence of NADPH by LC/MS/MS analysis; type: ADME, Cavia porcellus, microsome; details: read-out: Stability
In short: (§3)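 Compound at 1.0 µM was incubated with liver microsomes (1.0 mg/mL protein) at 37 °C for 60 min. Samples were analysed by LC/MS/MS as % parent remaining. Run in triplicate.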

Cytochrome P450 2D6 = Cytochrome P450 2D6 (Homo sapiens, UniProt P10635); assay: Inhibition of CYP2D6 in human liver microsomes at 1 uM measured after 20 mins in presence of NADPH by LC/MS/MS analysis; type: ADME; in short: as §1
Cytochrome P450 2D6, sequence (P10635 whole entry): as the sequence (P10635 whole entry) above

Cytochrome P450 3A4 = Cytochrome P450 3A4 (Homo sapiens, UniProt P08684); assay: Inhibition of CYP3A4 in human liver microsomes at 1 uM measured after 20 mins in presence of NADPH by LC/MS/MS analysis; type: ADME; in short: as §1
Cytochrome P450 3A4, sequence (P08684 whole entry): as the sequence (P08684 whole entry) above

[4] = Metabolic stability in human liver microsomes assessed as parent compound remaining at 1 uM after 60 mins in presence of NADPH by LC/MS/MS analysis; type: ADME, microsome; details: read-out: Stability; in short: as §3
Cavia porcellus = assay: Analgesic activity in Dunkin Hartley guinea pig hyperalgesia pain model assessed as inhibition of LPS-induced thermal hyperalgesia at 10 mg/kg, po qd administered 1 hr prior to LPS stimulation measured after 4.5 hrs by plantar test relative to control; type: functional
In short: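 LPS was injected into the guinea pig plantar to induce thermal hyperalgesia, and compound was given orally. Response is expressed as % hyperalgesia, with a saline-injected naive group as 0% and the vehicle-treated LPS group as 100%. Values are mean ± SEM, n = 8 per dose group.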

[5] = Metabolic stability in rat liver microsomes assessed as parent compound remaining at 1 uM after 60 mins in presence of NADPH by LC/MS/MS analysis; type: ADME, microsome; details: read-out: Stability; in short: as §3
[6] = target: T3, Prostaglandin E synthase (Homo sapiens) (UniProt O14684); assay: Inhibition of recombinant human mPGES-1 expressed in CHO cells assessed as reduction in PGE2 formation at 10 uM using PGH2 a substrate preincubated for 10 mins followed by substrate addition measured after 1 min relative to control; type: cell-based; in short: as §2
T3 sequence (whole entry): T2 sequence (O14684 whole entry)

[7] = target: T3, Prostaglandin E synthase (Homo sapiens); assay: Inhibition of recombinant human mPGES-1 expressed in CHO cells assessed as reduction in PGE2 formation at 1 uM using PGH2 a substrate preincubated for 10 mins followed by substrate addition measured after 1 min relative to control; type: cell-based; in short: as §2
[8] = target: T4, Prostaglandin G/H synthase 2 (Homo sapiens, UniProt P35354); assay: Inhibition of recombinant human N-terminal His-tagged COX2 expressed in baculovirus infected Sf21 insect cells assessed as decrease in PGE2 release using arachidonic acid as substrate preincubated for 15 mins followed by arachidonic acid addition measured after 5 mins
T4 sequence (P35354 whole entry): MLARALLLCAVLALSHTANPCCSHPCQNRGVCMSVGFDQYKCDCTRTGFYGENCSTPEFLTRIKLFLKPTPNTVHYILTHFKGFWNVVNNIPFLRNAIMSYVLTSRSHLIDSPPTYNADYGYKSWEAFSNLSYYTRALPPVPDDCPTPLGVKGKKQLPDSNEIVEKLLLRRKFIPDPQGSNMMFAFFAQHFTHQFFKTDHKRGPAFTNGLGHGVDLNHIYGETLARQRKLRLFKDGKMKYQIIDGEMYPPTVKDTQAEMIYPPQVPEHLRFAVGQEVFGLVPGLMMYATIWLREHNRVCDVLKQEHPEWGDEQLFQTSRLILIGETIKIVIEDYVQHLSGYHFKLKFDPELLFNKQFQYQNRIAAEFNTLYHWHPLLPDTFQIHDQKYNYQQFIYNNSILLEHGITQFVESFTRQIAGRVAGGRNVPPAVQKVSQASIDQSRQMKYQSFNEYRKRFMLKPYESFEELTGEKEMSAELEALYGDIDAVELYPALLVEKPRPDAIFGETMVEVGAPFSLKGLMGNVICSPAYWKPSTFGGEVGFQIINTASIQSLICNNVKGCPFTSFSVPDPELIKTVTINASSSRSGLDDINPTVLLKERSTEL

COX2 [9] = target: T5, COX2 (Homo sapiens, UniProt P35354); assay: Inhibition of recombinant human N-terminal His-tagged COX2 expressed in baculovirus infected Sf21 insect cells assessed as decrease in PGE2 release at 1 uM using arachidonic acid as substrate preincubated for 15 mins followed by arachidonic acid addition measured after 5 mins relative to control; details: probe arachidonic acid
T5 sequence (P35354 whole entry): T4 sequence (P35354 whole entry)

COX2 [10] = target: T5, COX2; assay: Inhibition of recombinant human N-terminal His-tagged COX2 expressed in baculovirus infected Sf21 insect cells assessed as decrease in PGE2 release at 10 uM using arachidonic acid as substrate preincubated for 15 mins followed by arachidonic acid addition measured after 5 mins relative to control; details: probe arachidonic acid
[11] = target: Prostaglandin G/H synthase 1 (Homo sapiens, UniProt P23219); assay: Inhibition of COX1 in human U937 cells assessed as decrease in PGE2 release using arachidonic acid as substrate preincubated for 15 mins followed by arachidonic acid addition measured after 5 mins; type: cell-based
Prostaglandin G/H synthase 1, sequence (P23219 whole entry): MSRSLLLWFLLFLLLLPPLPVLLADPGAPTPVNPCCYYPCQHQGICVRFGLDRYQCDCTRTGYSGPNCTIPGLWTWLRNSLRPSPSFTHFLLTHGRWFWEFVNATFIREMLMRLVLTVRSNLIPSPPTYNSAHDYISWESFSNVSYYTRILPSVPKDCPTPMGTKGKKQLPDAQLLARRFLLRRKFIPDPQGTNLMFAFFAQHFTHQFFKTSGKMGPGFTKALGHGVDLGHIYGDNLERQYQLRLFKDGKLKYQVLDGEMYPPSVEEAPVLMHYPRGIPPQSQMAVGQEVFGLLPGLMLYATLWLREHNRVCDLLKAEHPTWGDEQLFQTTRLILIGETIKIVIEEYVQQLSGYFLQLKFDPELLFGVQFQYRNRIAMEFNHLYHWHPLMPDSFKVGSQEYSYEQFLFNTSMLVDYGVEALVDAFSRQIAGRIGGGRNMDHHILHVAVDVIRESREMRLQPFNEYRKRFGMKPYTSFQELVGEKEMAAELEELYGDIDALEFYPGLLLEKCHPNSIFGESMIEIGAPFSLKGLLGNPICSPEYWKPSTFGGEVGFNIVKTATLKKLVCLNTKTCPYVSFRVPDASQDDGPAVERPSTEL

CYP2C9, sequence (P11712 whole entry, canonical isoform): as the sequence (P11712 whole entry) above

inhibition at 20 min, 10 µM (CYP2C9) [%]	inhibition at 20 min, 10 µM (CYP2D6) [%]	inhibition (INH) (Cytochrome P450 1A2)	inhibition (INH) (Cytochrome P450 2C9)	inhibition (INH) (Cytochrome P450 2C19)	IC50 (Prostaglandin E synthase [1]) [nM]	IC50 (Prostaglandin E synthase [2]) [nM]	inhibition at 20 min, 10 µM (CYP3A4) [%]	remaining at 1 h, 1 µM [3] [%]	inhibition (INH) (Cytochrome P450 2D6)	inhibition (INH) (Cytochrome P450 3A4)	remaining at 1 h, 1 µM [4] [%]	remaining at 1 h, 1 µM [5] [%]	inhibition [6] [%]	inhibition [7] [%]	IC50 [8] [nM]	inhibition at 5 min, 1 µM (COX2 [9]) [%]	inhibition at 5 min, 10 µM (COX2 [10]) [%]	IC50 [11] [nM]	Compound	inhibition in vivo at 10 mg/kg (Cavia porcellus) [%]
32	29	Not Active	Not Active	Not Active	15.9	298	24	100	Not Active	Not Active	81								CC1(C)Oc2cc(C#Cc3ccccc3C(F)(F)F)ccc2-c2nc(-c3c(C#N)cccc3C#N)[nH]c21	
																			O=C(O)Cc1ccccc1Nc1c(Cl)cccc1Cl [DICLOFENAC]	80
35	56	Not Active	Not Active	Not Active	92.9	616	37	93	Not Active	Not Active	89	99	94.6	91.4	> 10000	2.65	27.4	8350	CC1(C)Oc2cc(-c3cccc(C(F)(F)F)c3)ccc2-c2[nH]c(-c3c(F)cccc3Cl)nc21	
